Converted amounts (≈) assume the structure as drawn. The source made the active and inactive calls. The calls are words filed in the database; no cut-off is given here.
Experiments:
[1] = system: Mycobacterium tuberculosis; assay: Antimycobacterial activity against Mycobacterium tuberculosis H37Ra by microplate Alamar blue assay; type: functional
Method in brief: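 M. tuberculosis H37Ra tested by microplate Alamar Blue assay. Activity reported as MIC. Isoniazid and kanamycin sulfate were run as reference drugs.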

Plasmodium falciparum = assay: Antimalarial activity against multidrug-resistant Plasmodium falciparum K1 assessed as inhibition of [3H]hypoxanthine uptake by microculture radioisotope technique; type: functional, organism-based
Method in brief: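 In vitro culture of multidrug-resistant P. falciparum K1 parasites (Trager–Jensen method). Growth measured by [3H]-hypoxanthine uptake in a microculture radioisotope format. IC50 taken as the concentration giving 50% reduction in parasite growth. Artemisinin served as the reference standard.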

[2] = Cytotoxicity against human BC1 cells by SRB assay; type: functional, cell-based
Method in brief: (§1)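 Human cell lines were epidermoid carcinoma KB, breast cancer BC1 and small-cell lung cancer NCI-H187. Cytotoxicity was read by the Skehan colorimetric method, and IC50 was reported in µg/mL. Ellipticine served as the reference substance.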

KB = assay: Cytotoxicity against human KB cells by SRB assay; type: functional, cell-based; method in brief: as §1
NCI-H187 = assay: Cytotoxicity against human NCI-H187 cells by SRB assay; type: functional, cell-based; method in brief: as §1
[3] = Plasmodium falciparum, K1, read-out: IC50
[4] = Homo sapiens, BC1, read-out: IC50
[5] = Homo sapiens, NCI-H187, read-out: IC50

| SMILES | MIC [1] | IC50 (Plasmodium falciparum; [3]) | IC50 [2, 4] | IC50 (KB; Homo sapiens, KB, read-out: IC50) | IC50 (NCI-H187; [5]) | IC50 (Plasmodium falciparum) | IC50 ([2]; bc1) | IC50 (KB; kb) | IC50 (NCI-H187; nci-h187) |
| --- | --- | --- | --- | --- | --- | --- | --- | --- | --- |
| NC[C@H]1O[C@H](O[C@H]2[C@H](O)[C@@H](O[C@H]3O[C@H](CO)[C@@H](O)[C@H](N)[C@H]3O)[C@H](N)C[C@@H]2N)[C@H](O)[C@@H](O)[C@@H]1O.O=S(=O)(O)O [KANAMYCIN SULFATE] | 2 µg/mL |  |  |  |  |  |  |  |  |
| C=C(C(=O)CC)[C@H]1[C@@]2(C)C=C(C)C[C@]1(C)C=C(C)[C@@H]2/C(C)=C\[C@@H]1C=CC(=O)C1 [RUGULOSONE] | 12.5 µg/mL (≈ 33 µM) | 1.9 µg/mL (≈ 5.02 µM) | 1.3 µg/mL (≈ 3.43 µM) | 2.6 µg/mL (≈ 6.87 µM) | 1.3 µg/mL (≈ 3.43 µM) |  |  |  |  |
| C=C(C)[C@H]1COc2c(C)cc3oc4c([C@@H](OC)[C@@H]5OC5(C)C)ccc(O)c4c(=O)c3c2[C@@H]1OC(C)=O | inactive |  |  |  |  | Not Active | Not Active | Not Active | Not Active |
| C=C(C)[C@H]1COc2c(C)cc3oc4c(CC(C)(C)C=O)ccc(O)c4c(=O)c3c2[C@@H]1O [RUGULOXANTHONE A] | inactive |  |  |  |  | Not Active | Not Active | Not Active | Not Active |
| C[C@@H]1CC[C@H]2[C@@H](C)C(=O)O[C@@H]3O[C@@]4(C)CC[C@@H]1[C@]32OO4 [ARTEMISININ] |  | 0.001 µg/mL (≈ 0.00354 µM) |  |  |  |  |  |  |  |
| C=C(C)[C@H]1COc2c(C)cc3oc4c([C@H](OC)[C@@H]5OC5(C)C)ccc(O)c4c(=O)c3c2[C@@H]1O | inactive |  |  |  |  | Not Active | Not Active | Not Active | Not Active |
| NNC(=O)c1ccncc1 [ISONIAZID] | 0.04 µg/mL (≈ 0.292 µM) |  |  |  |  |  |  |  |  |
| C=C(C)[C@H]1COc2c(C)cc3oc4c(C[C@H](O)C(C)(C)O)ccc(O)c4c(=O)c3c2[C@@H]1O.O [TAJIXANTHONE HYDRATE] | inactive |  |  |  |  | Not Active | Not Active | Not Active | Not Active |
| C=C(C)[C@H](O)Cc1ccc(O)c2c(=O)c3c4c(c(C)cc3oc12)OC[C@H](C(=C)C)[C@H]4O [RUGULOXANTHONE C] | inactive |  |  |  |  | Not Active | Not Active | Not Active | Not Active |
| C=C(C)[C@H]1COc2c(C)cc3oc4c(CC=C(C)C)ccc(O)c4c(=O)c3c2[C@@H]1O [SHAMIXANTHONE] | inactive |  |  |  |  | Not Active | Not Active | Not Active | Not Active |
| C=C(C)[C@H]1COc2c(C)cc3oc4c(C[C@H](O)C(C)(C)OCC)ccc(O)c4c(=O)c3c2[C@@H]1O [TAJIXANTHONE ETHANOATE] | inactive |  |  |  |  | Not Active | Not Active | Not Active | Not Active |
| C=C(C)[C@@H]1COc2c(C)cc3oc4c(C[C@@H]5OC5(C)C)ccc(O)c4c(=O)c3c2[C@H]1O [TAJIXANTHONE] | inactive |  |  |  |  | Not Active | Not Active | Not Active | Not Active |
| Cc1c2ccncc2c(C)c2c1[nH]c1ccccc12 [ELLIPTECINE] |  |  | 0.32 µg/mL (≈ 1.3 µM) |  | 0.26 µg/mL (≈ 1.06 µM) |  |  |  |  |
| C=C(C)[C@H]1COc2c(C)cc3oc4c(C[C@H](O)C(C)(C)OC)ccc(O)c4c(=O)c3c2[C@@H]1O [TAJIXANTHONE METHANOATE] | inactive |  |  |  |  | Not Active | Not Active | Not Active | Not Active |
| C=C(C)[C@H]1COc2c(C)cc3oc4c(CC(=O)C(C)C)ccc(O)c4c(=O)c3c2[C@@H]1O [RUGULOXANTHONE B] | inactive |  |  |  |  | Not Active | Not Active | Not Active | Not Active |
